Molecules are shown by their SMILES. pIC50: −log10 of the molar value.

From ChEMBL document CHEMBL1649420, “Identifying chelators for metalloprotein inhibitors using a fragment-based approach” (J Med Chem, 2011) come the findings set out here.

Chain of 72 kDa type IV collagenase (P08253 whole entry): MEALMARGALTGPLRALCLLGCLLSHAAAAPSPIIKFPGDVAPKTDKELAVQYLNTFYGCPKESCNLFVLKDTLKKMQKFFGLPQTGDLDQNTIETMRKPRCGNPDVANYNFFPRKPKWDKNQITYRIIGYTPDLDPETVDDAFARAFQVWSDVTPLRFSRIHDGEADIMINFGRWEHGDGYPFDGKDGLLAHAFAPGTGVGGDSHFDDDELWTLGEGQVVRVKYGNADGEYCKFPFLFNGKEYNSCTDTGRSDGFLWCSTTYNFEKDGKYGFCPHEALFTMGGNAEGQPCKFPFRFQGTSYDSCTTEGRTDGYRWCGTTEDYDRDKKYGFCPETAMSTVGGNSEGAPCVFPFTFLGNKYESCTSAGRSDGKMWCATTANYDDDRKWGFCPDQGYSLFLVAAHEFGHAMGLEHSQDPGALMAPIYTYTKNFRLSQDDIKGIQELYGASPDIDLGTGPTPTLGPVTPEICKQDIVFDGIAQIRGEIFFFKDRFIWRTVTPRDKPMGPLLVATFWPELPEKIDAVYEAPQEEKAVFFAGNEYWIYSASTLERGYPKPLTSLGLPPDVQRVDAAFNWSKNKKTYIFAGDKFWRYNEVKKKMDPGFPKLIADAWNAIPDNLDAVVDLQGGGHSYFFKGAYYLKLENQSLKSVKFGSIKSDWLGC

The first assay has as its target T1, Nitric oxide synthase, inducible (Mus musculus) (UniProt P29477).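 Also: recombinant enzyme, activity read out colorimetrically after 40 min.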
T1 sequence (whole entry): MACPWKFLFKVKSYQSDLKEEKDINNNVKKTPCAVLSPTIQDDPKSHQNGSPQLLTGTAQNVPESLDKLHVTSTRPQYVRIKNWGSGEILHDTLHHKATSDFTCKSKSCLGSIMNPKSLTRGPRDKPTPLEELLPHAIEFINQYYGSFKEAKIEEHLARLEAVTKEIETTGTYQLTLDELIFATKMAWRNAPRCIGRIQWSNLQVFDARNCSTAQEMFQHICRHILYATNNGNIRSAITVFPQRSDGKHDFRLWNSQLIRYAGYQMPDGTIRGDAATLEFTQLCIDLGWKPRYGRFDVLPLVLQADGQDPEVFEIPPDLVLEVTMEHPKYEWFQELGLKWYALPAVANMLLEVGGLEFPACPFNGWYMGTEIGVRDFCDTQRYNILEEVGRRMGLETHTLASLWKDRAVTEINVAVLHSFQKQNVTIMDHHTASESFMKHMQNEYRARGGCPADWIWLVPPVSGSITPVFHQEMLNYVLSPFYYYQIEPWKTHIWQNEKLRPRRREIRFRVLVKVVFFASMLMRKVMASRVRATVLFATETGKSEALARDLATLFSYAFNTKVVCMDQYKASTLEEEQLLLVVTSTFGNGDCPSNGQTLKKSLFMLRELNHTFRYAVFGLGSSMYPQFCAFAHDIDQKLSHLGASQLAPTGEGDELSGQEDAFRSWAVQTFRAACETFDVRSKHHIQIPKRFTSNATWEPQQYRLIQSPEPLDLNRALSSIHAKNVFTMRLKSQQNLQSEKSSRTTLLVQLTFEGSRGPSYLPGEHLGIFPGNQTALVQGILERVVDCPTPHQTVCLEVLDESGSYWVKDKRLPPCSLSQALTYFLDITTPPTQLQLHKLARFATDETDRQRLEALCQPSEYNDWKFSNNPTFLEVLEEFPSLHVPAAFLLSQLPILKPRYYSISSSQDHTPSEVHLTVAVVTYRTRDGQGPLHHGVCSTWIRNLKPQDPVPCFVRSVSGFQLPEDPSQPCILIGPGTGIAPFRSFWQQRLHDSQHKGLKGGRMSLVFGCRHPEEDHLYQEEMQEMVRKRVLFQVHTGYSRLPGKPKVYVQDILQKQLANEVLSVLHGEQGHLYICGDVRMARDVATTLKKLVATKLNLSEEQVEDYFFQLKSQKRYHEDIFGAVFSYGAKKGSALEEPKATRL
The following applies: at 1 mM.
`O=c1cccccc1O` [TROPOLONE]: the inhibition (usually the change of the read-out against control, counted positive when it falls) was 9%.

For `Cc1cc(O)nc(C)n1`, the inhibition stood at 8%.

Take `O=C(O)c1nccc2ccccc12`: the inhibition came to 13%.

Regarding `O=C(O)c1cccc(C(=O)O)n1`, the inhibition came out at 20%.

With `Cc1cc(=O)c(O)co1`, the inhibition is -3%.

With `O=C(O)c1cccc(O)c1O`, the inhibition amounted to 2%.

As for `Cc1cc(=O)c(O)c(CCl)o1`, the inhibition worked out at 6%.

With `O=C(O)c1ccccc1O`, the inhibition worked out at 13%.

As for `O=C(O)c1ncccc1O`, the inhibition turned out to be 46%.

As for `O=C(O)c1ccc(F)cc1O`, the inhibition came to 1%.

In the case of `O=C(O)c1ccc(C(=O)O)nc1`, the inhibition was -4%.

As for `Cc1cc(O)nc(O)n1`, the inhibition is 8%.

For the molecule `c1ccc(CNCc2ccccn2)nc1`, the inhibition was -2%.

`O=C(O)c1cc(F)ccc1O`: the inhibition was 1%.

On to `Nc1cc(=O)nc(N)[nH]1`, for which the inhibition was found to be 7%.

In the case of `Cc1occ(O)c(=O)c1C(=O)O`, the inhibition came to 17%.

Turning to `CC(=O)C(C)C(C)=O`, the inhibition is 7%.

As for `Nc1ccc(C(=O)O)c(O)c1`, the inhibition was found to be 8%.

`CCCCc1ccc(C(=O)O)nc1`: the inhibition is 10%.

Turning to `Oc1ncccn1`, the inhibition stood at 6%.

In the case of `O=c1cc(CCl)occ1O`, the inhibition was 63%.

Regarding `Cc1ccc(S(N)(=O)=O)cc1`, the inhibition is -5%.

On to `Cc1cccc(C(=O)O)c1O`, for which the inhibition was determined as 13%.

As for `Cn1cccc(O)c1=O`, the inhibition was -5%.

As for `[O-][n+]1cccc2cccc(O)c21`, the inhibition was found to be 28%.

In the case of `Cc1ccc(O)c(C(=O)O)c1`, the inhibition came out at 21%.

Turning to `CCn1ccc(=O)c(O)c1C`, the inhibition was -9%.

On to `Cc1nc(O)nc(O)c1C`, for which the inhibition stood at 46%.

Consider `O=c1ccocc1O`, for which the inhibition turned out to be 22%.

Turning to `Nc1[nH]cnc2ncnc1-2`, the inhibition amounted to 6%.

Take `O=C(O)c1ccccn1`: the inhibition was 6%.

Regarding `C1CNCCNCCN1`, the inhibition came out at 0%.

Take `O=C(O)c1cccc(Br)n1`: the inhibition is 17%.

For `O=C(O)c1cccc[n+]1[O-]`, the inhibition is -1%.

As to `CC(=O)C1CCCC1=O` (configuration not stated), the inhibition was 29%.

For the molecule `O=c1occcc1O`, the inhibition was found to be 42%.

A further assay addresses 72 kDa type IV collagenase (Homo sapiens, UniProt P08253). Briefly: Inhibition of human recombinant MMP2 after 30 mins.
Conditions: not given
In a few lines:
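Enzyme (1.16 U) preincubated 30 min at 37 °C with fragment in 50 mM HEPES, 10 mM CaCl2, 0.05% Brij-35, pH 7.5. Fluorogenic Mca peptide substrate (4 μM final) then added. Rate of fluorescence increase compared with no-inhibitor control (100%). Single-point 25 μM final for the 8-hydroxyquinoline sublibrary. IC50 fitted to dose-response curves from serial dilutions of DMSO stocks.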
With `O=c1cccccc1O` [TROPOLONE], the negative logarithm of the IC50 (pIC50) – broadly, the IC50 on a negative log10 scale, so that one unit is a factor of ten – is 3.84.
